# Measurements taken from ChEMBL document CHEMBL1212828, “Synthesis and biological evaluation of novel pyrazole compounds” (Bioorg Med Chem, 2010).
# Calls of active or inactive are those of the source. The rule behind the calls is not given here.
# Key:
# Rattus norvegicus [1] = assay: Antiinflammatory activity in Wistar albino rat assessed as inhibition of formalin-induced paw edema at 20 mg/kg, po administered 1 hr prior to formalin challenge measured after 4 hrs relative to control; type: functional
# Procedure, shortened: (§1)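 Male Wistar rats, 180–200 g, groups of five; single oral dose 1 h before 2% formalin (0.1 mL) into subplantar left hind paw under light ether anaesthesia. Paw volume read by water plethysmometer at baseline and 1, 2, 3, 4 h; % inhibition = control (Vt−Vo) minus treated (Vt−Vo), over control, ×100. Means ± SEM; ANOVA with Student–Newman–Keuls.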
# Rattus norvegicus [2] = assay: Antiinflammatory activity in Wistar albino rat assessed as inhibition of turpentine oil-induced granuloma at 20 mg/kg, po qd for 7 days post turpentine oil challenge measured on day 8; type: functional
# Procedure, shortened: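 In ether-anaesthetized male Wistar rats (five per group) a dorsal subcutaneous pouch is formed with 2 mL air, then 0.5 mL turpentine oil is injected. Oral dosing at 20 mg/kg starts 1 h before turpentine and continues 7 days. On day 8 the exudate is drawn by syringe and its volume recorded; % inhibition = (Vcontrol − Vtreated)/Vcontrol × 100.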
# Rattus norvegicus [3] = assay: Toxicity in Wistar albino rat assessed as ulcerogenic activity at 300 mg/kg, po qd for 3 days; type: organism-based; parameters: dose 300 mg/kg, route oral; conditions: in vivo, 72 h
# Procedure, shortened: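 Rats in groups of five, fasted 12 h with water ad libitum; oral dosing in two equal portions at 0 and 12 h for three days, 300 mg/kg per day; control given 1% gum acacia. Killed 6 h after last dose; stomach opened along greater curvature, saline-washed, inspected under 3× lens for hyperemia, hemorrhage, erosion or ulcer.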
# [4] = Acute toxicity in Wistar albino rat after 24 hrs; type: organism-based; conditions: in vivo, read-out: ALD50
# Procedure, shortened: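 Male Wistar albino rats (180–200 g), fasted 24 h, groups of five; compound given orally in graded doses of 0.1–3.0 g/kg. Mortality recorded at each dose after 24 h to estimate approximate acute lethal dose (ALD50).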
# Rattus norvegicus [5] = assay: Antiinflammatory activity in po dosed Wistar albino rat assessed as inhibition of formalin-induced paw edema after 3 hrs relative to control; type: functional
# Rattus norvegicus [6] = assay: Antiinflammatory activity in Wistar albino rat assessed as inhibition of formalin-induced paw edema at 20 mg/kg, po administered 1 hr prior to formalin challenge measured after 1 hr relative to control; type: functional; procedure, shortened: as §1
# Rattus norvegicus [7] = assay: Antiinflammatory activity in Wistar albino rat assessed as inhibition of formalin-induced paw edema at 20 mg/kg, po administered 1 hr prior to formalin challenge measured after 3 hrs relative to control; type: functional; procedure, shortened: as §1
# Rattus norvegicus [8] = assay: Antiinflammatory activity in Wistar albino rat assessed as inhibition of formalin-induced paw edema at 20 mg/kg, po administered 1 hr prior to formalin challenge measured after 2 hrs relative to control; type: functional; procedure, shortened: as §1
# Rattus norvegicus [9] = assay: Antiinflammatory activity in Wistar albino rat sub-acute inflammatory model assessed as inhibition of formalin-induced paw edema at 20 mg/kg, po administered 1 hr prior to formalin challenge measured on day 8 relative to control; type: functional
# Procedure, shortened: (§2)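 Male Wistar rats, 180–200 g, five per group, dosed orally 20 mg/kg daily for 7 consecutive days. Formalin (2%, 0.1 mL) injected subplantar into left hind paw under light ether 1 h after dosing, repeated on day 3. Paw volume measured plethysmographically on days 1 and 8; inhibition expressed relative to untreated controls.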
# Rattus norvegicus [10] = assay: Antiinflammatory activity in Wistar albino rat sub-acute inflammatory model assessed as inhibition of formalin-induced paw edema at 20 mg/kg, po administered 1 hr prior to formalin challenge measured on day 1 relative to control; type: functional; procedure, shortened: as §2
# THP-1 [11] = assay: Neuroprotective activity against LPS and IFN-gamma-stimulated neurotoxin production in human THP1 cell assessed as inhibition of THP1 cell secretion-induced toxicity to human SH-SY5Y cells after 72 hrs by MTT assay; type: functional, cell-based; conditions: THP-1, 72 h
# Procedure, shortened: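 THP-1 cells pretreated 15 min with compound, then stimulated with LPS (0.5 µg/mL) plus IFN-γ (150 U/mL) for 24 h. Cell-free supernatant transferred to SH-SY5Y cells plated 24 h earlier (2 × 10^5 cells/mL). After 72 h, SH-SY5Y viability read by MTT (0.5 mg/mL, 1 h, 37 °C, OD570) or by LDH release (OD490, relative to Triton X-100 lysis). IC50 estimated.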
# THP-1 [12] = assay: Antiinflammatory activity in human THP1 cells assessed as reduction in LPS and IFN-gamma-induced MCP level after 24 hrs; type: functional, cell-based; conditions: Homo sapiens, THP-1, 24 h; read-out: IC50
# Procedure, shortened: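 THP-1 cells (5 × 10^5 cells/mL, DMEM-F12 with 5% FBS) pretreated 15 min with compound or DMSO vehicle, then stimulated with 0.5 µg/mL LPS plus 150 U/mL IFN-γ. After 24 h, MCP-1 in cell-free medium measured by ELISA. IC50 estimated from concentration–response; randomized block ANOVA.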
# THP-1 [13] = assay: Cytotoxicity against human THP1 cells assessed as reduction in cell viability; type: cell-based
# Procedure, shortened: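 THP-1 cells in DMEM-F12 with 5% FBS, 24-well plates, pretreated 15 min with compound or DMSO vehicle, then stimulated with LPS 0.5 µg/mL plus IFN-γ 150 U/mL for 24 h. Death read as supernatant LDH (iodonitrotetrazolium formazan, 490 nm, fraction of Triton X-100 lysate); survival by MTT; MCP-1 by ELISA. Concentration effects by randomized block ANOVA; 8–11 independent experiments.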
# SH-SY5Y (Homo sapiens) = assay: Neuroprotective activity against LPS and IFN-gamma-induced human THP1 cell supernatant-induced death of human SH-SY5Y cells after 72 hrs by MTT assay; conditions: THP-1
# [14] = biological target: T1, Prostaglandin G/H synthase 2 (Homo sapiens) (UniProt P35354); assay: Inhibition of human COX2 at 100 uM
# T1 sequence (whole entry): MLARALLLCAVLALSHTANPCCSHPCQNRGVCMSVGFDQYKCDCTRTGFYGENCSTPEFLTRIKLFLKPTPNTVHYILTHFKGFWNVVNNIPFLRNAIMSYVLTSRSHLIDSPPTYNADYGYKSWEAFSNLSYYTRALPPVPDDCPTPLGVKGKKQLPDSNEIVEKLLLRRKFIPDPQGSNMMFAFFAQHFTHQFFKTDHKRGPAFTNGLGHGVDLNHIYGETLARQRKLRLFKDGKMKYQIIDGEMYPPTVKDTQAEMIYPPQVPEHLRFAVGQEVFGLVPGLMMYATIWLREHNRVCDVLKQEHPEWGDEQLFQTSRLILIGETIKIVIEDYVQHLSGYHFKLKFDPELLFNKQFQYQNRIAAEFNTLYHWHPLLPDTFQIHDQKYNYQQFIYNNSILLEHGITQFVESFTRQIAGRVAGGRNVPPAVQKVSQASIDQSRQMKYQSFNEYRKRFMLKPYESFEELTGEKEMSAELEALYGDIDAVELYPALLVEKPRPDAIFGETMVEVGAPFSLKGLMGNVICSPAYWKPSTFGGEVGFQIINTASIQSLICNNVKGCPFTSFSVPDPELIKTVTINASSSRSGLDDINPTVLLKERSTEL
# Procedure, shortened: (§3)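 Screening kit with ovine COX-1 and human recombinant COX-2, run per manufacturer's protocol; percent inhibition of prostaglandin production measured for each isoform.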
# [15] = biological target: T2, Prostaglandin G/H synthase 1 (Ovis aries) (UniProt P05979); assay: Inhibition of ovine COX1 at 100 uM; procedure, shortened: as §3
# T2 sequence (whole entry): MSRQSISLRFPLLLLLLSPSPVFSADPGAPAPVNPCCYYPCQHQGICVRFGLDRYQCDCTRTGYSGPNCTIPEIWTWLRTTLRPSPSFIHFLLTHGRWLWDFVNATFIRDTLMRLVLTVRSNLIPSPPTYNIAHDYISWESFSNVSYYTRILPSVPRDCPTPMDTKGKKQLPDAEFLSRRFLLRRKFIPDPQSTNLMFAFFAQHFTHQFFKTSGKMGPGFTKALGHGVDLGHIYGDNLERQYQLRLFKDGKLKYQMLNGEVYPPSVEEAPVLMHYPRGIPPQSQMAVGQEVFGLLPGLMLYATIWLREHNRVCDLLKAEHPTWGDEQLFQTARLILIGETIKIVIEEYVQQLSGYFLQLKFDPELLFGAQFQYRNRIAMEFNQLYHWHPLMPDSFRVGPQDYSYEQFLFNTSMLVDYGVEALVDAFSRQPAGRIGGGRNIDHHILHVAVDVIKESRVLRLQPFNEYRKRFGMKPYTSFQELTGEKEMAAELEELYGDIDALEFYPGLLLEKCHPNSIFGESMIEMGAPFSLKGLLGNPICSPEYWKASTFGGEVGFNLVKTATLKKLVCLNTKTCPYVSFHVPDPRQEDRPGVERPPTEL
# SH-SY5Y = assay: Neuroprotective activity in human SH-SY5Y cells; type: functional, cell-based
# Procedure, shortened: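 SH-SY5Y cells seeded at 2 × 10^5/mL in DMEM-F12 with 5% FBS; after 24 h medium replaced by supernatant of THP-1 cells stimulated 24 h with LPS + IFN-γ, or by medium containing 250 µM H2O2, with compound added at transfer. Cell death measured by LDH assay 72 h later; five independent experiments; randomized block ANOVA.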
Compound,inhibition in vivo at 20 mg/kg (Rattus norvegicus [1]) [%],inhibition in vivo at 20 mg/kg (Rattus norvegicus [2]) [%],Activity (Rattus norvegicus [3]) [%],ED50 (Rattus norvegicus [5]) [mg/kg],inhibition in vivo at 20 mg/kg (Rattus norvegicus [6]) [%],inhibition in vivo at 20 mg/kg (Rattus norvegicus [7]) [%],inhibition in vivo at 20 mg/kg (Rattus norvegicus [8]) [%],inhibition in vivo at 20 mg/kg (Rattus norvegicus [9]) [%],inhibition in vivo at 20 mg/kg (Rattus norvegicus [10]) [%],IC50 (THP-1 [11]) [µM],IC50 (THP-1 [12]) [µM],EC50 (THP-1 [13]) [µM],also measured
C[C@@H](NC(=O)C(=O)Nc1c(C#N)cnn1-c1ccccc1)c1ccccc1,50,39,0,18.9,56,44,36,33,39,,,,LD50 at 24 h [4]: > 300 mg/kg
Cc1ccc(-c2cc(C(F)(F)F)nn2-c2ccc(S(N)(=O)=O)cc2)cc1 [CELECOXIB],47,46,0,15.7,38,56,41,41,37,5,70,,
COc1ccc2c(c1)c(CC(=O)O)c(C)n2C(=O)c1ccc(Cl)cc1 [INDOMETHACIN],,,100,,,,,,,,,,
N#Cc1cnn(-c2ccccc2)c1NC(=O)C(=O)NCCc1ccccc1,,,,,,,,,,,,10,
N#Cc1cnn(-c2ccccc2)c1NC(=O)C(=O)NC1CCCCC1,,,,,,,,,,250,> 500,80,
N#Cc1cnn(-c2ccccc2)c1NC(=O)C(=O)NCCCN1CCOCC1,,,,,,,,,,100,> 500,> 500,
C[C@H](NC(=O)C(=O)Nc1c(C#N)cnn1-c1ccccc1)c1ccccc1,39,49,0,22.4,37,38,32,35,41,,,,LD50 at 24 h [4]: > 300 mg/kg
COC(=O)c1nc2c(cnn2-c2ccccc2)c(=O)[nH]1,,,,,,,,,,20,100,40,Activity (SH-SY5Y (Homo sapiens)): Active; inhibition [14]: 14.2%; inhibition [15]: 16.4%; Activity (SH-SY5Y): inactive
